A word on the Cmax: it is the maximum level reached in the sampled fluid or tissue. One may read the clearance as the volume of plasma or blood freed of the substance per unit of time. What is called half-life is the time needed for the level to fall by half in the phase considered. For orientation: AUC(0-inf) means the area under the concentration-time curve extrapolated to infinity. By AUC(0-t) is commonly meant the area under the concentration-time curve up to a stated or last time point. By inhibition in vivo is commonly meant the change of the read-out against control, counted positive when it falls.

We go through two molecules from ChEMBL document CHEMBL5252546, “Salutaxel, a Conjugate of Docetaxel and a Muramyl Dipeptide (MDP) Analogue, Acts as Multifunctional Prodrug That Inhibits Tumor Growth and Metastasis” (J Med Chem, 2018).

The nature of data set [1]: Toxicity in BALB/c mouse xenografted with human NCI-H1975 cells assessed as side effects at 5.7 mg/kg,iv administrated once per week for 3 weeks. The data set is classed as organism-based. As to conditions: in vivo, 504 h. Put shortly: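 Nude BALB/c nu/nu mice received subcutaneous human tumour cells into the right flank. Dosing started at mean tumour volume of 100–120 mm3, iv once weekly for 3 weeks; the taxane arm was an equimolar control. Body weight and overt side effects were monitored. Mean ± SEM, n = 8.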
On the technique in general: A xenograft is tissue or cells of one species grown in another, often human tumour cells in immunodeficient mice.

Data set [2] is described as follows: Toxicity in BALB/c mouse xenografted with mouse 4T1 cells assessed as decrease in body weight at 5.7 mg/kg,iv administrated with doxorubicin combination once per week for 4 weeks. Format: organism-based. To be noted: in vivo, 672 h. Put shortly: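 4T1 mammary fat-pad model in BALB/c mice. Doxorubicin (4 mg/kg) was given alone or co-administered with the conjugate or its parent taxane, with iv saline vehicle. Readouts were body weight, tumour volume, tumour weight, lung metastatic nodules and lung metastasis score. Mean ± SEM, n = 10; ANOVA and Student's t test.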

Data set [3] has as its system 4T1. The experiment in a line: Antitumor activity against mouse 4T1 cells xenografted with BALB/c mouse assessed as reduction lung metastatic nodules at 5.7 mg/kg,iv administrated once per week for 4 weeks. Format: functional, organism-based. Put shortly: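 4T1 cells injected into mammary fat pads of BALB/c mice. Dosing iv once per week for 4 weeks, saline vehicle; single-agent arms were given alone or with the peptide component (5b or 6). Endpoints were body weight, tumour volume, tumour weight, lung metastatic nodule count and lung metastasis score. Mean ± SEM, n = 10; ANOVA and Student's t test.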

Data set [4] has as its system 4T1. The experiment in a line: Antitumor activity against mouse 4T1 cells implanted in BALB/c mouse assessed as decrease in serum MMP9 level at 5.7 mg/kg,iv administrated once per week for 4 weeks in presence of MDA-205 by ELISA. The data set is classed as functional, organism-based. In general terms: ELISA stands for enzyme-linked immunosorbent assay.
A short description of data set [5]: Plasma protein binding in human plasma incubated for 4 hrs. As to conditions: read-out: PPB (converted). Format: ADME, cell-free.
Data set [6] in a line: Prodrug conversion in mouse tumor implanted with mouse 4T1 cells assessed as Cmax of docetaxel at 4 mg/kg,iv measured upto 72 hrs. The data set is classed as ADME, organism-based, Neoplasm. Set-up: time < 72 hrs, dose 4 mg/kg, route iv. To be noted: in vivo.
A short description of data set [7]: Drug distribution in rat spleen at 4 mg/kg,iv measured by 0.25 hrs. The data set is classed as ADME, organism-based. As to conditions: in vivo. Put shortly: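 Rats received 4 mg/kg iv. Parent drug and released docetaxel were assayed in tissues and plasma from the first sampling at 0.25 h to 24 h. The lower limit of quantitation was 200 ng/g.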
Data set [8] in a line: Clearance in Beagle dog at 2 mg/kg,iv measured upto 24 hrs. The data set is classed as ADME, organism-based, Canis lupus familiaris. As to conditions: in vivo. In short, it runs like this:
(§1)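 Beagle dogs were given a single iv infusion at 1, 2 or 4 mg/kg. Plasma parent drug and released docetaxel were followed over time. Cmax, Tmax, AUC, MRT, t1/2, CL and Vss were reported by sex and for all dogs combined.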

The nature of data set [9]: Clearance in male Beagle dog at 1 mg/kg,iv measured upto 24 hrs. Format: ADME, organism-based, Canis lupus familiaris. To be noted: in vivo. Put shortly:
as §1

Data set [10] is described as follows: Clearance in female rat at 4 mg/kg,iv measured upto 24 hrs. The data set is classed as ADME, organism-based. As to conditions: in vivo. In short, it runs like this:
(§2)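 Rats were given a single iv injection at 2, 4 or 8 mg/kg. Plasma parent drug and released docetaxel were followed over time. Cmax, Tmax, AUC, MRT, t1/2, CL and Vss were reported for males, females and all animals combined.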

Data set [11] in a line: Half life in male Beagle dog at 4 mg/kg,iv measured upto 24 hrs. The data set is classed as ADME, organism-based, Canis lupus familiaris. As to conditions: in vivo.
A short description of data set [12]: AUC (0-infinity) in rat at 4 mg/kg,iv measured upto 24 hrs. The data set is classed as ADME, organism-based. Set-up: dose 4 mg/kg, time < 24 hrs, route iv. To be noted: in vivo. Put shortly: (§3)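 Single iv dose: rats 2, 4 or 8 mg/kg by intravenous injection; Beagle dogs 1, 2 or 4 mg/kg by intravenous infusion. Plasma concentration–time data were analysed by sex and pooled. Reported parameters: Cmax, Tmax, AUC0−t, AUC0−∞, MRT0−∞, t1/2, CL, Vss, given as mean ± SD.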

The nature of data set [13]: AUC (0-t) in rat at 2 mg/kg,iv measured upto 24 hrs. Set-up: dose 2 mg/kg, time < 24 hrs, route iv. The data set is classed as ADME, organism-based. To be noted: in vivo. Put shortly: as §3
Data set [14] can be described thus: Cmax in rat at 2 mg/kg,iv measured upto 24 hrs. Format: ADME, organism-based. Set-up: time < 24 hrs, dose 2 mg/kg, route iv. To be noted: in vivo. In short, it runs like this: as §2
The nature of data set [15]: Cmax in female Beagle dog at 1 mg/kg,iv measured upto 24 hrs. Format: ADME, organism-based, Canis lupus familiaris. Set-up: dose 1 mg/kg, time < 24 hrs, route iv. As to conditions: in vivo. Put shortly:
as §1

The nature of data set [16]: Cmax in male Beagle dog at 4 mg/kg,iv measured upto 24 hrs. Format: ADME, organism-based, Canis lupus familiaris. Set-up: time < 24 hrs, dose 4 mg/kg, route iv. As to conditions: in vivo. In short, it runs like this:
as §1

For data set [17], the system named is 4T1. The experiment in a line: Synergistic antitumor activity against mouse 4T1 cells xenografted with BALB/c mouse assessed as decrease in tumor weight at 10 mg/kg,iv administrated in combination with doxorubicin once per week for 4 weeks. Format: functional, organism-based.
Data set [18] deals with 4T1. The experiment in a line: Antitumor activity against mouse 4T1 cells xenografted with BALB/c mouse assessed as inhibition of tumor growth at 5 mg/kg,iv administrated once per week for 4 weeks. The data set is classed as functional. As to conditions: 4T1, 672 h. In short, it runs like this: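 4T1 cells injected into the mammary fat pad of BALB/c mice; iv saline vehicle or 5, 10 or 20 mg/kg once weekly for 4 weeks; body weight, tumour volume, tumour weight, lung metastatic nodule count and metastasis score recorded; n = 10, mean ± SEM, ANOVA and Student's t test.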

Data set [19] is described as follows: Drug metabolism in rat hepatocytes assessed as MDA-205 metabolite formation at 20 uM incubated for 180 mins. As to conditions: 3 h. Format: ADME, cell-based, Hepatocyte.
Data set [20] can be described thus: Drug metabolism in human hepatocytes assessed as docetaxel metabolite formation at 20 uM incubated for 180 mins. Format: ADME, cell-based, Hepatocyte. To be noted: 3 h.
Data set [21] in a line: Stability in mouse plasma assessed as compound remaining at 1 uM incubated for 6 hrs. Format: ADME, cell-free.
The nature of data set [22]: Stability in mouse plasma assessed as compound remaining at 40 uM incubated for 6 hrs. Format: ADME, cell-free.
The subject of data set [23] is 4T1. The experiment in a line: Antitumor activity against mouse 4T1 cells implanted in BALB/c mouse assessed as decrease in spleen MDSC cells at 5 mg/kg,iv measured after 28 days (reference value: 38%). The data set is classed as functional. Set-up: scale not given: the % may be the effect or the level left. As to conditions: time 28 day.
For data set [24], the system named is 4T1. In words: Antitumor activity against mouse 4T1 cells implanted in BALB/c mouse assessed as decrease in serum MMP9 level at 10 mg/kg,iv administrated once per week for 4 weeks by ELISA. The data set is classed as functional, organism-based. Put shortly: (§4)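 4T1 fat-pad model in BALB/c mice, iv 5–20 mg/kg once weekly for 4 weeks, with vehicle and naive groups; serum MMP9, TIMP-1, IL-6 and S100A9 measured by mouse ELISA kits.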

In data set [25] the test system is 4T1. The experiment in a line: Antitumor activity against mouse 4T1 cells implanted in BALB/c mouse assessed as decrease in serum TIMP-1 level at 20 mg/kg,iv administrated once per week for 4 weeks by ELISA. The data set is classed as functional, organism-based. Put shortly: as §4
Data set [26] concerns 4T1. In words: Antitumor activity against mouse 4T1 cells implanted in BALB/c mouse assessed as decrease in spleen MMP2 expression level at 5 to 20 mg/kg,iv administrated once per week for 4 weeks by western blot assay. Format: functional, organism-based. As to conditions: dose 5-20 mg/kg. In short, it runs like this:
(§5)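 4T1 fat-pad model in BALB/c mice, iv once weekly for 4 weeks; MMP9, MMP2 and NOD1 in spleen, lung and tumour by western blot, β-actin loading control; bands averaged over five mice per group, representative of two independent experiments.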
In general terms: Immunoblotting shows a protein as a band on a membrane.

For data set [27], the system named is 4T1. The experiment in a line: Antitumor activity against mouse 4T1 cells implanted in BALB/c mouse assessed as decrease in tumor MMP2 expression level at 5 to 20 mg/kg,iv administrated once per week for 4 weeks by western blot assay. Format: functional, organism-based. To be noted: dose 5-20 mg/kg. In short, it runs like this:
as §5

Data set [28] has as its system 4T1. In words: Antitumor activity against mouse 4T1 cells implanted in BALB/c mouse assessed as decrease in neutrophil in peripheral blood at 20 mg/kg,iv administrated qd for 2 days by blood smear staining microscopic analysis. The data set is classed as functional, organism-based. To be noted: time 2.0 day. In short, it runs like this:
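Day 19 after 4T1 implantation, mice randomised into five groups; iv vehicle or 20 mg/kg plus ip C12-iE-DAP (50 μg/mouse) and MDP (100 μg/mouse) once daily for 2 days; blood taken 6 h later; neutrophils/leukocytes counted on stained blood smears at 1000× light microscopy.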

Activity calls are given as the source filed them.

Turning to `CC(=O)O[C@@]12CO[C@@H]1C[C@H](O)[C@@]1(C)C(=O)[C@H](O)C3=C(C)[C@@H](OC(=O)[C@H](O)[C@@H](NC(=O)OC(C)(C)C)c4ccccc4)C[C@@](O)([C@@H](OC(=O)c4ccccc4)[C@H]21)C3(C)C` [DOCETAXEL ANHYDROUS], the Activity entry in data set [1] was “Non-Toxic”; in data set [2], “Toxic”. The result with 4T1 [3] was inactive. For the same molecule, the outcome with 4T1 [4] was Active.
As for `CC(=O)O[C@@]12CO[C@@H]1C[C@H](O)[C@@]1(C)C(=O)[C@H](O)C3=C(C)[C@@H](OC(=O)[C@H](OC(=O)CCC(=O)NCCCC[C@H](NC(=O)CC[C@@H](NC(=O)[C@H](C)NC(=O)/C=C/c4ccc(F)cc4Cl)C(N)=O)C(=O)O)[C@@H](NC(=O)OC(C)(C)C)c4ccccc4)C[C@@](O)([C@@H](OC(=O)c4ccccc4)[C@H]21)C3(C)C`, in data set [5], the fraction unbound at 4 h is 0.007. For the same molecule, the peak concentration (Cmax) was found to be 2390 nM in data set [6], 15200 ng/mL in [14], 4020 ng/mL in [15] and 29600 ng/mL in data set [16]. Besides, the Drug uptake result in [7] is reported as “Active”. Also, the clearance in data set [8] turned out to be 6.08 mL/min/kg; in data set [9], 11.7 mL/min/kg; in data set [10], 5.13 mL/min/kg. The same molecule gave a half-life in data set [11] of 36.6 min. Also, the AUC(0-inf) in data set [12] turned out to be 16900 ng·h/mL. This molecule also returned an exposure AUC(0-t) at 24 h in [13] of 5200 ng·h/mL. For the same molecule, the outcome in the data set on 4T1 [17], in the data set with 4T1 [24], in the data set with 4T1 [25] and in the data set on 4T1 [28] was Active. Also, in the data set on 4T1 [18], the inhibition in vivo at 5 mg/kg is 12%. Also, the Drug metabolism result in data set [19] and in data set [20] was “Metabolite_Detected” in each case. The Stability entry in data set [21] and in data set [22] was “Stable” throughout. Moreover, the Activity in the data set on 4T1 [23] is on record as 36.2%. The result in the data set on 4T1 [26] and with 4T1 [27] was inactive.
